Sampled rows, rich in hits. Any-hit rate of the full collection: about 5%.
Beta cell apopt: blocks beta cell apoptosis. INS-1E cytokine-induced death, ATP luminescence, 48 h; percent of positive-control rescue, neutral wells zero. protection from apoptosis, % (no concentration beside the values). actives 0.8% (n = 300,000);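 active = Every replicate reaches about 75%, or at least half do and their mean reaches it too, limit read from the data; inconclusive = At least half of replicates reach the limit but their mean does not; inactive = Under half of replicates reach the limit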;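 note: higher means more ATP so stronger rescue from cytokine killing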
XBP1 UPR activ: adaptive UPR (XBP1) activation; AID 463104; CHO-XBP1 luciferase reporter, IRE1-XBP1 UPR activation, luminescence; percent of tunicamycin response, DMSO as zero; actives 0.33% (n = 330,000); activation, % at 20 µM;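 active = versus positive control, 20 µM dose yields 30% or more activation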
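Material: CHO cell line with stable XBP1 luciferase reporter; schedule: 16-18 h cell attachment at 37 °C, then 6 h compound exposure; signal: glow luminescence from Steady-Glo reagent; medium: serum-containing F12 medium, 10% FBS; benchmarks: tunicamycin 10 µg/mL and vehicle-only wells; read-out: percent activation relative to tunicamycin reference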
T cruzi repl: T. cruzi replication inhibition; T. cruzi beta-gal in NIH3T3, luminescence, 90 h; inhibition, % (test concentration not listed); actives 1.4% (n = 300,000); AID 1885;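 active = mean inhibition across valid replicates above about 55%, limit read from the data; inconclusive = mean below that limit but half or more replicates reach it; inactive = mean below it, under half of replicates reach it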;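 note: signal also drops with host cell toxicity which is not excluded here; higher percent means less beta-gal luminescence so fewer parasites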
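Assay system: NIH/3T3 host cells with β-galactosidase reporter T. cruzi; input: 5,000 host fibroblasts per well; compound: single 50 nL compound addition per well in DMSO; timing: ≥90 h infection period, 3 h prior cell attachment; measured by: GalScreen β-gal luminescence, detergent lysis, 60 min; evaluation: percent inhibition of parasite-derived β-gal signal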
CSC inhib: cancer stem cell inhibition; actives 1.1% (n = 300,000); inhibition, % at 7.5 µM; cancer stem cell-like cells viability, luminescence; in the data active = inhibition above about 75%; inconclusive = no clear call, values can overlap the other calls; tested in HMLE shEcad cells
CHOP UPR activ: apoptotic UPR (CHOP) activation; CHO-CHOP luciferase reporter, luminescence; percent of tunicamycin response over DMSO baseline; actives 0.34% (n = 330,000); activation, % at 10 µM;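 active = at 10 µM dose, activation of 40% or more, normalized to positive control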
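Assay system: CHO cells with stable CHOP pathway luciferase reporter; Buffer or medium: F12 plus 10% serum; Times: 16-18 h cell attachment, then 6 h compound exposure, 37 °C; Signal: luciferase luminescence; Read-out basis: percent activation relative to tunicamycin control; Control set: tunicamycin high control, DMSO low control.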
Mdm2 MdmX PPI: disrupts the human Mdm2-MdmX interaction; SaOS-2 split-luciferase Mdm2/MdmX complementation, luminescence; AID 485346; O15151+Q00987; actives 3% (n = 330,000); inhibition, % at 8 µM;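 active = inhibition of at least 50% at 8 µM in the primary screen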
Target sequence (O15151 whole entry, looked up): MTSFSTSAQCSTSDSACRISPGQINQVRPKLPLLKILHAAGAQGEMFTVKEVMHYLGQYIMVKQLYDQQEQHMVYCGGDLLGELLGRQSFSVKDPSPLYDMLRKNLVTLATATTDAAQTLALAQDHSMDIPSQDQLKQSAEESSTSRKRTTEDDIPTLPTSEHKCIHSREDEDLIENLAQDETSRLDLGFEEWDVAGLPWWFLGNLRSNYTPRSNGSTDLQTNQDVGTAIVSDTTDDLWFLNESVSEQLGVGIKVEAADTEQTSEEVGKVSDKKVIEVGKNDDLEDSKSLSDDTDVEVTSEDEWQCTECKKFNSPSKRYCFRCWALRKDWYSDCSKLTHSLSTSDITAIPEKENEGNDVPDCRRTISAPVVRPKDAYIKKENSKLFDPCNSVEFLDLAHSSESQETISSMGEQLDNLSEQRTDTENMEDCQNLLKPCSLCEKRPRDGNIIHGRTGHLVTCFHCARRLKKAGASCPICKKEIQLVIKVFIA
Target sequence (Q00987 whole entry, looked up): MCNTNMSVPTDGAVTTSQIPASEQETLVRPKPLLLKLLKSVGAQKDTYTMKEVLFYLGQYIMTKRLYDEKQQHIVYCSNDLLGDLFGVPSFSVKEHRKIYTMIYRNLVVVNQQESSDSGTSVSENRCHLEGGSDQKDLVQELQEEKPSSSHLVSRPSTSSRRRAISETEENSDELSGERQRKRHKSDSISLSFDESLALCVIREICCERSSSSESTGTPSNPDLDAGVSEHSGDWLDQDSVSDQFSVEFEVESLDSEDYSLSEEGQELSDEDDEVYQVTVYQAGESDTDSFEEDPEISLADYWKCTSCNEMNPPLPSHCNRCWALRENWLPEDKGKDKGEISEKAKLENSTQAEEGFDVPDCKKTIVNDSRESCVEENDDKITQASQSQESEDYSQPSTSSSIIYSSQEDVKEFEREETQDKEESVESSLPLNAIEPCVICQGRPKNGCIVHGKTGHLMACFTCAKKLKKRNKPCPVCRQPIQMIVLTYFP
Mdm2-MdmX conf: human Mdm2/MdmX binding inhibition, confirmed. shares compounds with Mdm2 MdmX PPI. luminescent assay. inhibition, % at 8 µM. actives 55% (n = 10,000); in the data active = inhibition above about 40%
FLuc counter: inhibits full-length luciferase, flagging false Mdm2/MdmX hits | shares compounds with Mdm2 MdmX PPI | SaOS-2 full-length luciferase counterscreen, luminescence | inhibition, % at 8 µM | actives 77% (n = 6,200);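 active = mean inhibition at 8 µM reaching about 37%, which flags the compound as non-specific, limit read from the data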;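 note: p53-null SaOS-2 cells with luciferase driven by a doxycycline-inducible promoter; compound on cells about two nights before reading with doxycycline added after day one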
Each line names hits and unclear results; the compound was inactive in the other large screens (follow-up assays come after a bar, where shown).

CCC(NC(=S)NCc1ccc(F)cc1)c1ccc(C(C)C)cc1 (stereo not drawn)	Mdm2 MdmX PPI 75.7 | Mdm2-MdmX conf inactive
CCCCCCC1CC(C)(/C(C)=N/NC(N)=O)OC1=O (stereo not drawn)	none
COC(=O)c1ccc(OC(=O)CS(=O)c2ccccc2[N+](=O)[O-])cc1 (stereo not drawn)	none
CC(Oc1ccc(Cl)cc1Cl)C(=O)NNC(=O)c1ccncc1 (stereo not drawn)	none
CCN1/C(=C/c2cccc[n+]2C)Sc2ccc(OC)cc21	Beta cell apopt 105.2, T cruzi repl 70.3, Mdm2 MdmX PPI 74.1 | Mdm2-MdmX conf 48.1 | FLuc counter 78.0
COc1ccc(-c2nn(-c3ccccc3)cc2/C=N/Nc2ccc(S(N)(=O)=O)cc2[N+](=O)[O-])cc1OC	Mdm2 MdmX PPI 64.7 (no result: Beta cell apopt) | Mdm2-MdmX conf inactive
CCC(C)c1ccc(C(C)NC(=S)NCc2ccc(F)cc2)cc1 (stereo not drawn)	none
COc1ccc(/C=N/Nc2nonc2N)cc1OC	Mdm2 MdmX PPI 51.0 | Mdm2-MdmX conf inactive
CC(C)c1ccc(C(=O)NCCCN2CCOCC2)cc1	none
O=C(Nc1ccc(F)cc1)Nc1nnc(-c2ccncc2)s1	Mdm2 MdmX PPI 69.5 | Mdm2-MdmX conf inactive
COc1cccc(NC(=O)Nc2ccc3c(c2)N(C)C(=O)CS3)c1	Mdm2 MdmX PPI 50.0 | Mdm2-MdmX conf inactive
Cc1occc1C(=O)N/N=C/c1c(O)ccc2ccccc12	Beta cell apopt 76.4, Mdm2 MdmX PPI 84.4 | Mdm2-MdmX conf 83.3 | FLuc counter inactive
O=C(N/N=C/c1cnc(N2CCCCC2)s1)c1ccc(C(F)(F)F)cc1	Beta cell apopt 103.8, Mdm2 MdmX PPI 68.9 | Mdm2-MdmX conf 58.1 | FLuc counter 37.4
O=C(NCCCO)c1c(O)c2cccc3c2n(c1=O)CCC3	Mdm2 MdmX PPI 81.5 | Mdm2-MdmX conf 56.2 | FLuc counter inactive
c1cc(C2CCCCC2)ccc1Oc1nc(N2CCOCC2)nc(N2CCOCC2)n1	Mdm2 MdmX PPI 62.7 | Mdm2-MdmX conf inactive
Cc1cc(C)c2c(c1)/C(=C/C(=O)c1ccc(Br)s1)C(=O)N2	CSC inhib inconclusive, Mdm2 MdmX PPI 96 | Mdm2-MdmX conf 41 | FLuc counter 87
CCCCN1C(=O)C(O)(CC(=O)c2ccco2)c2cc(Br)ccc21 (stereo not drawn)	Mdm2 MdmX PPI 65 | Mdm2-MdmX conf 51 | FLuc counter 75
Cc1ccc(C)c(NC(=O)CSc2ncnc3nc[nH]c23)c1	none
O=C1c2ccccc2C(O)N1Cc1cccs1 (stereo not drawn)	none
O=C(Cn1cnc([N+](=O)[O-])c1)Nc1cc(Oc2ccc(Cl)cc2Cl)cc([N+](=O)[O-])c1	T cruzi repl 57, Mdm2 MdmX PPI 56 | Mdm2-MdmX conf inactive
Cc1ccc(COc2ccc(/C=N/O)cc2)cc1	none (no result: Beta cell apopt)
CC(Nc1nc(-c2ccc(Cl)cc2)cs1)c1nc2cc(Cl)c(N3CCCCC3)cc2n1CCOCCO (stereo not drawn)	CSC inhib inconclusive, Mdm2 MdmX PPI 51 | Mdm2-MdmX conf inactive
COc1ccccc1N1CCN(C(=O)c2ccc(-c3ccc(Cl)cc3)o2)CC1	Mdm2 MdmX PPI 56.5 (no result: T cruzi repl) | Mdm2-MdmX conf 55.6 | FLuc counter 59.2
Cc1cccc(N(C)S(=O)(=O)c2ccc(-c3cc(C)no3)s2)c1	Mdm2 MdmX PPI 65 | Mdm2-MdmX conf 51 | FLuc counter 89
O=C(/C=C/c1cccc([N+](=O)[O-])c1)NCCN1CCOCC1	none
CC[C@H](C)[C@@H]1NC(=O)[C@H]([C@@H](C)CC)NC(=O)[C@@H](CC(C)C)NC(=O)[C@H](Cc2ccccc2)NC(=O)[C@H](Cc2ccccc2)NC(=O)[C@@H]2CCCN2C(=O)[C@@H]2CCCN2C(=O)[C@H](C(C)C)NC(=O)[C@H](CC(C)C)NC1=O	Mdm2 MdmX PPI 51.6 (no result: T cruzi repl, CSC inhib) | Mdm2-MdmX conf inactive
CC(C)Oc1ccc(C(CCN)C2CCCCC2)cc1 (stereo not drawn)	Beta cell apopt 91, Mdm2 MdmX PPI 88 | Mdm2-MdmX conf 42 | FLuc counter 65
CCCCCc1cc(=O)oc2c(C(CCN3CCCC3)c3cc(OC)c(OC)c(OC)c3)c(OC)cc(OC)c12 (stereo not drawn)	Mdm2 MdmX PPI 100 | Mdm2-MdmX conf 62 | FLuc counter 39
COc1cc2cc(C#N)c(SCC(=O)Nc3cc(C)on3)nc2cc1OC	none
Cc1ccc2oc(C(=O)NCc3ccc4c(c3)OCO4)c(C)c2c1	none
O=C(CCn1nc(-c2ccc(Cl)cc2)ccc1=O)N1CCN(c2ccc(F)cc2)CC1	none
O=C(COC(=O)CNC(=O)c1ccc(-c2ccccc2)cc1)NCc1ccco1	none
CCCCNc1c(-c2ccc(OC)c(Sc3ccc(OC)cc3)c2)nc2ccccn12	CSC inhib 101.2, Mdm2 MdmX PPI 94.5 (no result: Beta cell apopt) | Mdm2-MdmX conf inactive | FLuc counter 65.1
CC(=O)c1ccc2c(c1)c(C#N)c1ccccc1[n+]2[O-]	none (no result: Beta cell apopt, CSC inhib)
CC(=O)Nc1ccc(C(=O)CCl)cc1	Mdm2 MdmX PPI 67 (no result: T cruzi repl) | Mdm2-MdmX conf inactive
CN(CC(=O)Nc1ccc(F)cc1)C(=O)C1CC(=O)N(Cc2ccccc2)C1 (stereo not drawn)	none
CCN1CCN(/C=N/c2nc3c(s2)CCCC3)CC1	Mdm2 MdmX PPI 57 (no result: Beta cell apopt, CSC inhib) | Mdm2-MdmX conf 73 | FLuc counter 91
CC(=O)Nc1ccc(Oc2nc(-c3ccccn3)nc3ccccc23)cc1	none
CCN(CC)CCN(C(=O)c1ccc(C(=O)c2ccccc2)cc1)c1nc2ccc(OC)cc2s1	none
CCC(c1nnc(SCC(=O)Nc2cccnc2Cl)n1-c1ccccc1)N(C)C (stereo not drawn)	none
O=C(Nc1ccccc1C(F)(F)F)C(O)(c1ccccc1)C1CCCCC1 (stereo not drawn)	none (no result: T cruzi repl)
Cc1ccc(C)c(N(CC(=O)NC2CCCC2)C(=O)c2cc3cc4cc(C)ccc4nc3s2)c1	none
CCOc1ccc(NC(=S)N(CCCN2CCCC2)Cc2cccn2Cc2ccc(Cl)cc2)cc1	Mdm2 MdmX PPI 65.2 (no result: CSC inhib) | Mdm2-MdmX conf inactive
COc1ccc2cc(Br)ccc2c1CC(=O)NC1CC(C)(C)NC(C)(C)C1	none
N/C(=N\c1nc2ccccc2o1)NC(=O)c1ccccc1NC(=O)c1ccccc1	none (no result: T cruzi repl)

Screens from PubChem BioAssay.
